For 10 compounds, inhibition results are on record in ChEMBL document CHEMBL1165965, “Synthesis and structure-activity relationships of 1,2,3,4-tetrahydropyrido[2,3-b]pyrazines as potent and selective inhibitors of the anaplastic lymphoma kinase” (Bioorg Med Chem, 2010).

For experiment [1], the target named is T1, Tyrosine-protein kinase ZAP-70 (Homo sapiens) (UniProt P43403).
T1 sequence (whole entry): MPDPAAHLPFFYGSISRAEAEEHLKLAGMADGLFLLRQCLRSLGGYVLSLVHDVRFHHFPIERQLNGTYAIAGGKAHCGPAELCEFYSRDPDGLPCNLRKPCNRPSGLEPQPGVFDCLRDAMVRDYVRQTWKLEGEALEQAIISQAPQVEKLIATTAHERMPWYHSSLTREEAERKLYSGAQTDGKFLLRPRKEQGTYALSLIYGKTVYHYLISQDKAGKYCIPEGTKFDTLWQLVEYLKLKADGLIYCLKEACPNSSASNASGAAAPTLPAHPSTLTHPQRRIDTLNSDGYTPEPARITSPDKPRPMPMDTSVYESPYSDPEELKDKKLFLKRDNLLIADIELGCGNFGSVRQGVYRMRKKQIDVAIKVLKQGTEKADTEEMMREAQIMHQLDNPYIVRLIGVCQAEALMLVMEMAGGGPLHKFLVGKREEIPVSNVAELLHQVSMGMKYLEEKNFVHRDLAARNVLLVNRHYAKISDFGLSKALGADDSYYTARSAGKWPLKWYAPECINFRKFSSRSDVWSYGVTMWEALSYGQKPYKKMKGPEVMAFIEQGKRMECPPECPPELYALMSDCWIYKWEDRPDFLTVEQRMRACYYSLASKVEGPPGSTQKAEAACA
Put plainly: Inhibition of ZAP70 at 1 uM.

For experiment [2], the target named is MAP kinase-interacting serine/threonine-protein kinase 1 (Homo sapiens) (UniProt Q9BUB5). Put plainly: Inhibition of MKNK1 at 1 uM.
Sequence of MAP kinase-interacting serine/threonine-protein kinase 1 (Homo sapiens) (Q9BUB5 whole entry, looked up): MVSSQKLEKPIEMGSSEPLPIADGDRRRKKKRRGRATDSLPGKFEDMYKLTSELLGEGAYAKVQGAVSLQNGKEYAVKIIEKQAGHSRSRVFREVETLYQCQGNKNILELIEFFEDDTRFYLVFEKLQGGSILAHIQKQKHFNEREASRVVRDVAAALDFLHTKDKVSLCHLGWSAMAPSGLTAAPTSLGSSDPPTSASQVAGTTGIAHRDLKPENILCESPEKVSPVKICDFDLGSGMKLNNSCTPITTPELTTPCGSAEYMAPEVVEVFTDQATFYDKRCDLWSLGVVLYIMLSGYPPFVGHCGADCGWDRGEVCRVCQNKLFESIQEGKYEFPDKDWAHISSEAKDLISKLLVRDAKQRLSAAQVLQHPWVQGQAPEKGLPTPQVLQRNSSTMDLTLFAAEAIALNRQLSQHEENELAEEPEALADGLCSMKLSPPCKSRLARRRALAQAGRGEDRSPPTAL
For experiment [3], the target named is Tyrosine-protein kinase Fes/Fps (Homo sapiens) (UniProt P07332). Kind of experiment: Inhibition of FES at 1 uM. In outline:
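Single-concentration screen using Ambit Bioscience KINOMEscan technology across a panel of 250–400 kinases. Per-kinase inhibition from this screen was summarized as S(90), the fraction of kinases inhibited by more than 90%.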

Experiment [4] addresses Ribosomal protein S6 kinase alpha-5 (Homo sapiens) (UniProt O75582). Kind of experiment: Inhibition of RPS6KA5 C-terminal domain2 at 1 uM.
Experiment [5] concerns the target Dual specificity mitogen-activated protein kinase kinase 1 (Homo sapiens) (UniProt Q02750). Put plainly: Inhibition of MEK1 at 1 uM.
Experiment [6] deals with Leukocyte tyrosine kinase receptor (Homo sapiens) (UniProt P29376). Kind of experiment: Inhibition of LTK at 1 uM. In outline:
(§1)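 Single-concentration screen on the Ambit KINOMEscan platform, run against a panel of 250–400 kinases. Per-kinase inhibition was also summarized as S(90), the fraction of kinases inhibited by more than 90%.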

In experiment [7] the target is Proto-oncogene tyrosine-protein kinase Src (Homo sapiens) (UniProt P12931). Kind of experiment: Inhibition of SRC at 1 uM.
Experiment [8] has as its target Proto-oncogene tyrosine-protein kinase ROS (Homo sapiens) (UniProt P08922). Put plainly: Inhibition of ROS1 at 1 uM. The essentials:
as §1

Experiment [9] deals with Mitogen-activated protein kinase kinase kinase 4 (Homo sapiens) (UniProt Q9Y6R4). Kind of experiment: Inhibition of MAP3K4 at 1 uM.
Sequence of Mitogen-activated protein kinase kinase kinase 4 (Homo sapiens) (Q9Y6R4 whole entry): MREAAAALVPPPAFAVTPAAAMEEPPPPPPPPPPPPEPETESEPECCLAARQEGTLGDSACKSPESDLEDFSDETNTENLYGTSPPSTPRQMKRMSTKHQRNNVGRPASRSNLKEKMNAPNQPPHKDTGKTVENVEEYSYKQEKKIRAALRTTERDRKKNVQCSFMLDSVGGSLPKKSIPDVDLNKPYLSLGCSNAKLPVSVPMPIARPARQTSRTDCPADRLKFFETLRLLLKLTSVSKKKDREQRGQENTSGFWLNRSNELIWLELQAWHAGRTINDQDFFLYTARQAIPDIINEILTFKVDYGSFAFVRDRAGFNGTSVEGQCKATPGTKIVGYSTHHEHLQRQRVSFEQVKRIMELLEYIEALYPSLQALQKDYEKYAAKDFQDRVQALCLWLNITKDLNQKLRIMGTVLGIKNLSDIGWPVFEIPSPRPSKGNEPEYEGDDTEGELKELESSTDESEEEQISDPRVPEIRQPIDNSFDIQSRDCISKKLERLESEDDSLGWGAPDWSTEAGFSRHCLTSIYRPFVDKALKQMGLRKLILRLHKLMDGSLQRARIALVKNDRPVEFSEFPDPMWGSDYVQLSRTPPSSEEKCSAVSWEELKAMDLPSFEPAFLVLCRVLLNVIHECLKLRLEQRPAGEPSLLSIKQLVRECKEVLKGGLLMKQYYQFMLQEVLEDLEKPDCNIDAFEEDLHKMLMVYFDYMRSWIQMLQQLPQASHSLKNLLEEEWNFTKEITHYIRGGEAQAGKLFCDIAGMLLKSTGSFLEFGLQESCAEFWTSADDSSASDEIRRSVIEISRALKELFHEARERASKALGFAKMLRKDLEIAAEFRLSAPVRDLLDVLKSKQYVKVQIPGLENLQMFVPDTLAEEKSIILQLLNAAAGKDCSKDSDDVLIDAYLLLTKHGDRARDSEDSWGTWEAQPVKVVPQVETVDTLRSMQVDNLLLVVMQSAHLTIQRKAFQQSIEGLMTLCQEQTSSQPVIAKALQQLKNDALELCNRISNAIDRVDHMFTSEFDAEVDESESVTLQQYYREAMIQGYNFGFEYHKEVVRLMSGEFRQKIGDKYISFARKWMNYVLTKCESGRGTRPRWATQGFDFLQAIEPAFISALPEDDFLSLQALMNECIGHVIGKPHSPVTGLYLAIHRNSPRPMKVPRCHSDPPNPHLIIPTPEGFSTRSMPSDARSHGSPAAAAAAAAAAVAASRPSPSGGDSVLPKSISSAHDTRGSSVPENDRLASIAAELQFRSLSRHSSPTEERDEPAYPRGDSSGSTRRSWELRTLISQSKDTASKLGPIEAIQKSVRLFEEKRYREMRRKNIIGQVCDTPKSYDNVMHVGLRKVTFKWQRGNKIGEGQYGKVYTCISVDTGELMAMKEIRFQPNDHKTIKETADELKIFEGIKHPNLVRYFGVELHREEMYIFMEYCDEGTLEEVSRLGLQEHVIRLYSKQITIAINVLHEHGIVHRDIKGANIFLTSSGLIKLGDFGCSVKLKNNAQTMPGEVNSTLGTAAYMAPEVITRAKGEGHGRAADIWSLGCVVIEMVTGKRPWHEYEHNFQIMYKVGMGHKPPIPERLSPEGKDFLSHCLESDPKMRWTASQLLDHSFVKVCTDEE
In experiment [10] the target is Mitogen-activated protein kinase kinase kinase kinase 4 (Homo sapiens) (UniProt O95819). Put plainly: Inhibition of MAP4K4 at 1 uM. In outline: as §1
In experiment [11] the target is T2, Serine/threonine-protein kinase RIO3 (Homo sapiens) (UniProt O14730).
T2 sequence (whole entry): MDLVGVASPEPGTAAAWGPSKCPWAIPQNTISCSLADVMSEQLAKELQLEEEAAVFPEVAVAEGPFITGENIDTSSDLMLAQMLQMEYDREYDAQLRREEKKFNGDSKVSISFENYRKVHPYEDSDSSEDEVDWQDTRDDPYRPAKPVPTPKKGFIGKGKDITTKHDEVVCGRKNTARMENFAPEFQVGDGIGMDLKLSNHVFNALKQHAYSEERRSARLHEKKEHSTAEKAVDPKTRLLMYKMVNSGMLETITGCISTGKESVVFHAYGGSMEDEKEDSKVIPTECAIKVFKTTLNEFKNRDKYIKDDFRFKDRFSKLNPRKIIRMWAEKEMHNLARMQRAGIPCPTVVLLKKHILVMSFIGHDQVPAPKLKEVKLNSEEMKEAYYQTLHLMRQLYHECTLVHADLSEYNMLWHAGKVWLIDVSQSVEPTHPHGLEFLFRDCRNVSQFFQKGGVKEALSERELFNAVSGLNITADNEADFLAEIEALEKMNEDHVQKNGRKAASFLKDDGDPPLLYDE
Put plainly: Inhibition of RIOK3 at 1 uM.

Experiment [12] has as its target Microtubule-associated serine/threonine-protein kinase 1 (Homo sapiens) (UniProt Q9Y2H9). Kind of experiment: Inhibition of MAST1 at 1 uM.
The target of experiment [13] is T3, Dual specificity protein kinase TTK (Homo sapiens) (UniProt P33981).
T3 sequence (whole entry): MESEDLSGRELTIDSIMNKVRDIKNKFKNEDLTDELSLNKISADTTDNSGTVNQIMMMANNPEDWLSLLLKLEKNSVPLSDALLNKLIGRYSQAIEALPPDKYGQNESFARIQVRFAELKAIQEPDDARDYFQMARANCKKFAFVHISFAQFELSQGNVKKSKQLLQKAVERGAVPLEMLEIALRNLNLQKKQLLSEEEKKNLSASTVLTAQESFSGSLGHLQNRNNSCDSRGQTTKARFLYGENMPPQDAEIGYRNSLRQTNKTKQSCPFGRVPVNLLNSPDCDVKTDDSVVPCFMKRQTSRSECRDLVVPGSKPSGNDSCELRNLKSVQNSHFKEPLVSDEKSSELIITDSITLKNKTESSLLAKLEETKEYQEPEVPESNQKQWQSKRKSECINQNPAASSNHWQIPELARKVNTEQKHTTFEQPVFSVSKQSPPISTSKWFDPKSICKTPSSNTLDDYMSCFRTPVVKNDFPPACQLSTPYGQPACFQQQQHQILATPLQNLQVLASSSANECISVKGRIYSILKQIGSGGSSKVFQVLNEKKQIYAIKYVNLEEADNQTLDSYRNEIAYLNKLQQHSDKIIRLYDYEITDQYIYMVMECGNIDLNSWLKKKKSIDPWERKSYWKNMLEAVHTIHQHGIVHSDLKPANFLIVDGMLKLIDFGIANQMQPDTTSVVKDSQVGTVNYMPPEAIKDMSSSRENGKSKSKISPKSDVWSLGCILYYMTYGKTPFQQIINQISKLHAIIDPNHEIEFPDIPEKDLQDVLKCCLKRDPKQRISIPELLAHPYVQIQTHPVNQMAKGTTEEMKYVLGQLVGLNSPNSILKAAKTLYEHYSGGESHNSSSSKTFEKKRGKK
Kind of experiment: Inhibition of TTK at 1 uM.

The target of experiment [14] is Rho-associated protein kinase 1 (Homo sapiens) (UniProt Q13464). Put plainly: Inhibition of ROCK1 at 1 uM.
Sequence of Rho-associated protein kinase 1 (Homo sapiens) (Q13464 2-1354 limits assumed): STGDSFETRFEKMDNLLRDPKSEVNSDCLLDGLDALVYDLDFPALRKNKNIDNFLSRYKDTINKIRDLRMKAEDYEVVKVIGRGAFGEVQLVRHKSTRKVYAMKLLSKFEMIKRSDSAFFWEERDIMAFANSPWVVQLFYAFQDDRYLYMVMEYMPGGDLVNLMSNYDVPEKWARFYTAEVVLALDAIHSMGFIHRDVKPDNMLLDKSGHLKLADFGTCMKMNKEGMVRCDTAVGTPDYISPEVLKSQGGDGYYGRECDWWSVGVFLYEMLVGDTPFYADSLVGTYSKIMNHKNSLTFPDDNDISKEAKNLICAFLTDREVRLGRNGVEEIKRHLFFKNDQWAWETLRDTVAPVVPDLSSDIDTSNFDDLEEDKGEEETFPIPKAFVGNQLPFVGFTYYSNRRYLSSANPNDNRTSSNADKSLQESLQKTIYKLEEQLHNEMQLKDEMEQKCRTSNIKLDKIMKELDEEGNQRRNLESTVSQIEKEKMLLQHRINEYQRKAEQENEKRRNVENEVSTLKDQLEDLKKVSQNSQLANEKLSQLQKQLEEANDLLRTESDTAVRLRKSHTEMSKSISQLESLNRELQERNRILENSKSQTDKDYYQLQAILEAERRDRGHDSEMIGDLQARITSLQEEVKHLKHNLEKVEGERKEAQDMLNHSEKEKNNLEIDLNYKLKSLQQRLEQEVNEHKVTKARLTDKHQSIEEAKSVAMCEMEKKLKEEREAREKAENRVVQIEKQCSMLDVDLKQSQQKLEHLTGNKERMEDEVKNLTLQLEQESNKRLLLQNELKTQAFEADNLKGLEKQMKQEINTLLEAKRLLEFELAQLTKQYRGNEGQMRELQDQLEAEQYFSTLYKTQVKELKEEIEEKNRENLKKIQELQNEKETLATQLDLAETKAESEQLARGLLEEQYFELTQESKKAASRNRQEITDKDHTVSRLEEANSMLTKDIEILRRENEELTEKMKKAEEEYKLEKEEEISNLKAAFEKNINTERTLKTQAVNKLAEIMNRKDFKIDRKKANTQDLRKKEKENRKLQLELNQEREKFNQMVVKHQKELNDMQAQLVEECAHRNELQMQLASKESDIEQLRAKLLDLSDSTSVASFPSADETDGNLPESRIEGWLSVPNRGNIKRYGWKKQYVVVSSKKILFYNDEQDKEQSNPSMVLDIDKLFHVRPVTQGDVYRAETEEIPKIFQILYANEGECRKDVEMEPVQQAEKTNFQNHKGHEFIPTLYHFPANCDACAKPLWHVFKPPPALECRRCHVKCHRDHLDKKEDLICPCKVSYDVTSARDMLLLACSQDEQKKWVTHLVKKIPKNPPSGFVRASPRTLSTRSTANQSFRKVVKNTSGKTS

SMILES strings stand for the structures.

Sequence of Leukocyte tyrosine kinase receptor (Homo sapiens) (P29376 whole entry): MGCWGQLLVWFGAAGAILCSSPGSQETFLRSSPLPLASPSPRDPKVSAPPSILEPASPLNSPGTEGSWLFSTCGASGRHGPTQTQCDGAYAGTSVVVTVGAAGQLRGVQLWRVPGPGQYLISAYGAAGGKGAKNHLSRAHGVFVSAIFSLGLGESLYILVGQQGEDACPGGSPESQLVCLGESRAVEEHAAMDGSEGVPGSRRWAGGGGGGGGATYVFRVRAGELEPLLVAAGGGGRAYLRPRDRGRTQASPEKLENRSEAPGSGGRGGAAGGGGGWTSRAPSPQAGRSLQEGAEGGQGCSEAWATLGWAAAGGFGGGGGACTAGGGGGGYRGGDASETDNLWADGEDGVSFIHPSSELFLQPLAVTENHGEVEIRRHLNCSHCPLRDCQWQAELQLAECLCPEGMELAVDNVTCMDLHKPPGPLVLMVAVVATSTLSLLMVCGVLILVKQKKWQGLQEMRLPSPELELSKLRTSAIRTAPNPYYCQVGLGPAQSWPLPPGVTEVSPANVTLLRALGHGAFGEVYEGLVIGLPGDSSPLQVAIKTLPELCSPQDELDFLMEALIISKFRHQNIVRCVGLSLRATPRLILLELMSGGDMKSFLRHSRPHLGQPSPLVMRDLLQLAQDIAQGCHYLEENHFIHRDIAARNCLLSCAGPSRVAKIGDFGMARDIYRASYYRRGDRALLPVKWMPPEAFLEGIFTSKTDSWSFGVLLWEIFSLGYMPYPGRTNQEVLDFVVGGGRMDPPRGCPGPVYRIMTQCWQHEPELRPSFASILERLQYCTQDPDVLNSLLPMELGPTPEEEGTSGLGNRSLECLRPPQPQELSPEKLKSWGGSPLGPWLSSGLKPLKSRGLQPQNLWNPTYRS
Sequence of Dual specificity mitogen-activated protein kinase kinase 1 (Homo sapiens) (Q02750 whole entry): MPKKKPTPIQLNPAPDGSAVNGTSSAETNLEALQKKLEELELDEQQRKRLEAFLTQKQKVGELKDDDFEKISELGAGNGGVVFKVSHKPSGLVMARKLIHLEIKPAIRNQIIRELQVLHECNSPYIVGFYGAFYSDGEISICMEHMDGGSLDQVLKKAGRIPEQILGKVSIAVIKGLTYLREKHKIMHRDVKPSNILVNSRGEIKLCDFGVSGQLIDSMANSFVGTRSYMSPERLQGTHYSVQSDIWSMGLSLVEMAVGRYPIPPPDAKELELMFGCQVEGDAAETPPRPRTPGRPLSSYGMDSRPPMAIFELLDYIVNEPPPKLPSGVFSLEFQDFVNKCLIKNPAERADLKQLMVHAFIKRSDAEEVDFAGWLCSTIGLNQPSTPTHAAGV

Turning to `FC(F)(F)c1ccc(Cl)cc1CN1CCNc2ncc(-c3ccnc(N4CCNCC4)c3)cc21`, the inhibition in experiment [1] was < 50%; in [2] it was < 50%; in [3], < 50%; in experiment [4] it was < 50%; in experiment [5], < 50%; in [6] it was 100%. For the same compound, the inhibition in experiment [7] was < 50%; in experiment [8] it was 92%; in experiment [9], < 50%; in experiment [10], < 50%; in experiment [11], < 50%; in [12] it was < 50%. Moreover, the inhibition in experiment [13] and in experiment [14] was < 50% in each case.

On to `CN1CCN(c2ccc(-c3cnc4c(c3)N(Cc3cc(Cl)ccc3Cl)CCN4)cn2)CC1`, for which the inhibition in experiment [1] is < 50%; in [2], < 50%; in [3] it was < 50%; in experiment [4], < 50%; in [5] it was < 50%; in [6] it was 97%. Besides, the inhibition in experiment [7], in [8], in [9], in experiment [10], in [11] and in experiment [12] was < 50% in each case. The inhibition in experiment [13] and in experiment [14] was < 50% in each case.

As for `COC1CCN(C(=O)c2ccc(-c3cnc4c(c3)N(Cc3cc(Cl)ccc3C(F)(F)F)CCN4)cc2)CC1`, the inhibition in experiment [1] was < 50%; in [3] it was < 50%; in experiment [4], < 50%; in experiment [6], 95.5%; in experiment [7], < 50%; in experiment [8], 78.2%. Further, the inhibition in experiment [10], in experiment [11] and in experiment [13] was < 50% throughout.

For `O=C(c1ccc(-c2cnc3c(c2)N(Cc2cc(Cl)ccc2C(F)(F)F)CCN3)cc1)N1CCCCC1`, the inhibition in [1] was < 50%; in experiment [3] it was < 50%; in [4] it was < 50%; in experiment [6] it was 89.3%; in experiment [7], < 50%; in [8] it was < 50%. The inhibition in experiment [9], in experiment [10], in experiment [11] and in experiment [13] was < 50% throughout.

Consider `O=C(O)c1ccc(-c2cnc3c(c2)N(Cc2cc(Cl)ccc2C(F)(F)F)CCN3)cc1`, for which the inhibition in experiment [1] was < 50%; in [3], < 50%; in experiment [4] it was < 50%; in [6] it was 92.7%; in experiment [7], < 50%; in [8], 66.7%. The inhibition in [9], in experiment [10], in experiment [11] and in experiment [13] was < 50% each time.

Turning to `CN1CCN(c2ccc(-c3cnc4c(c3)N(Cc3cc(F)ccc3F)CCN4)cn2)CC1`, the inhibition in experiment [1] was < 50%; in [2] it was < 50%; in [3] it was < 50%; in experiment [4], < 50%; in [5] it was < 50%; in experiment [6] it was 96.8%. The inhibition was < 50% in [7]; 67.5% in [8]; < 50% in [9]; < 50% in experiment [10]; < 50% in [11]; < 50% in experiment [12]. Moreover, the inhibition in [13] and in [14] was < 50% throughout.

For the compound `O=C(c1ccc(-c2cnc3c(c2)N(Cc2cc(Cl)ccc2C(F)(F)F)CCN3)cc1)N1CCC(N2CCCC2)CC1`, the inhibition in [1] is < 50%; in experiment [3] it was < 50%; in [4], < 50%; in [6], 80.7%; in [7], < 50%; in experiment [8], 80.7%. Besides, the inhibition in experiment [9], in experiment [10], in experiment [11] and in experiment [13] was < 50% in each case.

`CN1CCN(c2ccc(-c3cnc4c(c3)N(Cc3c(F)ccc(F)c3Cl)CCN4)cn2)CC1`: the inhibition was < 50% in experiment [1]; < 50% in experiment [2]; < 50% in [3]; < 50% in experiment [4]; < 50% in experiment [5]; 97% in [6]. For the same compound, the inhibition in [7] is < 50%; in experiment [8] it was 73%; in experiment [9], < 50%; in experiment [10], 76%; in experiment [11], < 50%; in experiment [12], < 50%. Besides, the inhibition in experiment [13] and in experiment [14] was < 50% each time.

With `CC(=O)N1CCN(c2cc(-c3cnc4c(c3)N(Cc3cc(Cl)ccc3C(F)(F)F)CCN4)ccn2)CC1`, the inhibition in [1] is < 50%; in experiment [2], < 50%; in [3] it was < 50%; in experiment [4], < 50%; in experiment [5], < 50%; in [6], 99%. In addition, the inhibition in experiment [7] was < 50%; in [8], 79%; in [9], < 50%; in [10], < 50%; in [11], < 50%; in experiment [12], < 50%. Further, the inhibition in [13] and in experiment [14] was < 50% throughout.

In the case of `CN1CCN(c2ccc(-c3cnc4c(c3)N(Cc3cc(Cl)ccc3C(F)(F)F)CCN4)cn2)CC1`, the inhibition in [1] is < 50%; in experiment [2] it was < 50%; in [3], < 50%; in experiment [4], < 50%; in [5], < 50%; in [6], 99%. Moreover, the inhibition in experiment [7] was < 50%; in experiment [8], 72%; in [9], < 50%; in experiment [10], < 50%; in [11], < 50%; in experiment [12], < 50%. Moreover, the inhibition in experiment [13] and in experiment [14] was < 50% in each case.
